According to ChEMBL document CHEMBL1123479, “Substituted 1,3,4-thiadiazoles with anticonvulsant activity. 2. Aminoalkyl derivatives” (J Med Chem, 1986):

Assays:
Mus musculus [1] = assay: Compound was evaluated for inhibition of hind limb tonus (anticonvulsant activity) in mouse maximal metrazole seizures (MMS) after peroral administration; format: functional; conditions: Hindlimb, po
Mus musculus [2] = species on record: Mus musculus; assay: Compound was evaluated for inhibition of hind limb tonus (anticonvulsant activity) in mouse; format: functional, Hindlimb
Procedure, shortened: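 Maximal electroshock in mice, ip dosing. The ED50 (mg/kg) is for blocking hind limb tonic extension at each compound's time of peak effect, which was determined in min. 95% confidence limits are reported.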

Mus musculus [3] = species on record: Mus musculus; assay: Compound was evaluated for anticonvulsant activity in mice against electroshock seizures; format: functional
Procedure, shortened: (§1)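 Mouse screen with oral dosing; the ED50 is given in mg/kg, po. Signs of sedation, ataxia, loss of righting reflex and death were noted after oral dosing before anticonvulsant testing.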

Mus musculus [4] = species on record: Mus musculus; assay: Compound was evaluated for anticonvulsant activity in mice against metrazole seizures; format: functional; procedure, shortened: as §1
[5] = Compound was tested for rotarod test in mice and TD50 value at which 50% of trained animals fall off rotarod was reported; format: organism-based; conditions: mouse, in vivo
Procedure, shortened: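 Mice trained on the rotorod, then dosed po (tested at 1 h) or ip (tested at time of peak anticonvulsant effect). Neurotoxicity scored as falling off the rod.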

Mus musculus [6] = species on record: Mus musculus; assay: Compound was evaluated for inhibition of hind limb tonus (anticonvulsant activity ) in mouse; format: functional, Hindlimb
Procedure, shortened: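 Maximal electroshock in mice, scoring abolition of hind-limb tonic extension. Compound given ip and tested at its time of peak effect. ED50 in mg/kg reported with 95% confidence limits.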

Row | SMILES | ED50 (Mus musculus [3]) | ED50 (Mus musculus [4]) | also measured
1 | NCc1nnc(-c2ccccc2-c2ccccc2)s1 |  |  | ED50 (Mus musculus [1]): 20 mg/kg; Peak effect time (Mus musculus [2]): 10 min
2 | NCc1nnc(Cc2ccccc2)s1 | 110 mg/kg | 200 mg/kg | 
3 | CCC1(c2ccccc2)C(=O)NC(=O)NC1=O [PHENOBARBITAL] |  |  | TD50 [5]: 86 mg/kg; Peak effect time (Mus musculus [6]): 30 min
4 | CNCc1nnc(-c2ccccc2)s1 | > 200 mg/kg | > 200 mg/kg | 
5 | Cc1ccccc1NCc1nnc(-c2ccccc2-c2ccccc2)s1 | > 200 mg/kg | > 200 mg/kg | 
6 | CNCc1nnc(-c2ccccc2-c2ccccc2)s1 | 25 mg/kg | 20 mg/kg | 
7 | O=C1NC(=O)C(c2ccccc2)(c2ccccc2)N1 [PHENYTOIN] |  |  | Peak effect time (Mus musculus [6]): 60 min
8 | CCCCCCOc1ccccc1-c1nnc(CN)s1 | 34 mg/kg |  | 
9 | CC(N)c1nnc(-c2ccccc2-c2ccccc2)s1 (centres undefined) | 21 mg/kg | 32 mg/kg | 
10 | NCCCc1nnc(-c2ccccc2-c2ccccc2)s1 | > 200 mg/kg | > 200 mg/kg | 
11 | NCc1nnc(Cc2ccccc2-c2ccccc2)s1 | 30 mg/kg |  | 
12 | c1ccc(CNCc2nnc(-c3ccccc3-c3ccccc3)s2)cc1 | 37 mg/kg | 29 mg/kg | 
13 | CC(C)NCc1nnc(-c2ccccc2-c2ccccc2)s1 | 23 mg/kg | 35 mg/kg | 
14 | CCCCCCOc1ccccc1-c1nnc(CNC)s1 | 44 mg/kg |  | 
15 | CN(C)Cc1nnc(-c2ccccc2-c2ccccc2)s1 | 32 mg/kg | 35 mg/kg | 
16 | NCCc1nnc(-c2ccccc2-c2ccccc2)s1 | 50 mg/kg | 68 mg/kg | 
17 | NC(=O)N1c2ccccc2C=Cc2ccccc21 [CARBAMAZEPINE] |  |  | Peak effect time (Mus musculus [2]): 20 min
